Calb FLC = C. albicans growth inhibition with fluconazole, primary screen, CaCi-2 strain, Alamar Blue fluorescence; C. albicans CaCi-2 (fluconazole-resistant clinical isolate) + fluconazole, 48 h; growth inhibition, % (concentration not given with the values); 300,000 compounds, 0.57% hits; AID 1979, 2009;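 active = growth inhibition above about 58% in most replicates, limit read from the data, passing the limit was not always enough; inconclusive = exactly half the replicates above a set limit; inactive = most replicates below a set limit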;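 also: all wells also contain fluconazole at 8 µg/ml as a sub-toxic cotreatment; 0% = median of DMSO wells and 100% = median of geldanamycin control wells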
Mdm2-MdmX inh = inhibitors of human Mdm2-MdmX association, primary screen, cell-based, luminescence, split luciferase, SaOS-2, uHTS. SaOS-2 split-luciferase Mdm2/MdmX complementation. inhibition, % at 8 µM. 330,000 compounds, 3% hits;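 active = inhibition of at least 50% at 8 µM in the primary screen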
Target sequence (O15151 whole entry, looked up): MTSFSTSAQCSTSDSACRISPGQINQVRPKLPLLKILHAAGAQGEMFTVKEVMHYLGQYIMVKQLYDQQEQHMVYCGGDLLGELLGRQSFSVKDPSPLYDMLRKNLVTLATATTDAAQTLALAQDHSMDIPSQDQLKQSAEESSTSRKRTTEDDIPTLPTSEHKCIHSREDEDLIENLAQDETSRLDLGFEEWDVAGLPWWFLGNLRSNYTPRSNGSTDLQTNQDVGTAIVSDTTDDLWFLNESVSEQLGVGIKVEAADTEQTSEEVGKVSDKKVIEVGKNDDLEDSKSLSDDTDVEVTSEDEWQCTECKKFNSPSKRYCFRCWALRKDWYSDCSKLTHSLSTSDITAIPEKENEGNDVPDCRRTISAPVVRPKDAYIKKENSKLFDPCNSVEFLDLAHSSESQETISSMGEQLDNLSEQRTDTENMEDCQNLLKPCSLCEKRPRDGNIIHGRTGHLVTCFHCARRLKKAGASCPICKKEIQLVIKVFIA
Target sequence (Q00987 whole entry, looked up): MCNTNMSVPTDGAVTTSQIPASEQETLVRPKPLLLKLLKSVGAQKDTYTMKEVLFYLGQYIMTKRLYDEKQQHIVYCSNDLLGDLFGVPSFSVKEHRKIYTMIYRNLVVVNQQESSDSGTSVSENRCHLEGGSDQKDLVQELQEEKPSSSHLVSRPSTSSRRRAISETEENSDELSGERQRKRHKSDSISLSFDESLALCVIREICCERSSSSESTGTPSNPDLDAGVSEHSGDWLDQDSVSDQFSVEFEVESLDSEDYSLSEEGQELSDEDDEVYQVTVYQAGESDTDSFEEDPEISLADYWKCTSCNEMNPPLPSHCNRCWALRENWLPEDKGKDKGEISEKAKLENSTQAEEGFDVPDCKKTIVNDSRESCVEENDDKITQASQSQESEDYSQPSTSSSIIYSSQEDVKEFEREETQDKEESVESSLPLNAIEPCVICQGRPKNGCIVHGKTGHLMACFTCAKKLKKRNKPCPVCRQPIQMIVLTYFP
T cruzi inh = inhibitors of intracellular T. cruzi growth, primary screen, luminescence, NIH3T3 host cells. T. cruzi beta-gal in NIH3T3, 90 h. 300,000 compounds, 1.4% hits. inhibition, % (no concentration beside the values);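 active = mean inhibition across valid replicates above about 55%, limit read from the data; inconclusive = mean below that limit but half or more replicates reach it; inactive = mean below it, under half of replicates reach it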;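 also: signal also drops with host cell toxicity which is not excluded here; 0% = plate median of DMSO wells and 100% = zero luminescence signal; higher percent means less beta-gal luminescence so fewer parasites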
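Assay system: NIH/3T3 host cells with β-galactosidase reporter T. cruzi; input: 5,000 host fibroblasts per well; compound: single 50 nL compound addition per well in DMSO; timing: ≥90 h infection period, 3 h prior cell attachment; measured by: GalScreen β-gal luminescence, detergent lysis, 60 min; evaluation: percent inhibition of parasite-derived β-gal signal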
Beta cell apopt = inhibitors of cytokine-induced beta cell apoptosis, primary screen, luminescence. AID 435005, 2010. protection from apoptosis, % (test concentration not listed). 300,000 compounds, 0.8% hits. INS-1E cytokine-induced death, ATP luminescence, 48 h; percent of positive-control rescue, neutral wells zero;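 active = Every replicate reaches about 75%, or at least half do and their mean reaches it too, limit read from the data; inconclusive = At least half of replicates reach the limit but their mean does not; inactive = Under half of replicates reach the limit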;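 also: 0% = cytokine-treated negative control wells and 100% = positive control rescue; higher means more ATP so stronger rescue from cytokine killing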
CSC inhib = cancer stem cell viability inhibitors, primary screen, luminescence | inhibition, % at 7.5 µM | 300,000 compounds, 1.1% hits | cancer stem cell-like cells viability; in the data active = inhibition above about 75%; inconclusive = no clear call, values can overlap the other calls; tested in HMLE shEcad cells
SKKanGAS inh = S. pyogenes SKKanGAS growth inhibitors in kanamycin, primary screen, streptokinase expression inhibitor project, SKKanGAS strain, BacTiter-Glo luminescence; 6 h; inhibition, % at 7.5 µM; 300,000 compounds, 1.3% hits; AID 1662, 2009;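 active = mean replicate score, as percent of positive control median, at least 50; inconclusive = mean below 50 but one replicate at or above 50; inactive = mean and every replicate below 50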;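 also: strain carries kanamycin resistance gene driven by streptokinase promoter and grows in 40 µg/ml kanamycin; loss of luminescence reflects streptokinase promoter inhibition or plain growth inhibition; 0% = median of DMSO wells and 100% = positive control at its reference dose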
Mdm2 MdmX conf = Mdm2-MdmX complex disruptors, retested hits, confirmation, luminescence, single concentration; shares compounds with Mdm2-MdmX inh; AID 489028, 2010; inhibition, % at 8 µM; Mdm2-MdmX binding, luminescent assay; 10,000 compounds, 55% hits; in the data active = inhibition above about 40%
FLuc counter = full-length luciferase signal inhibition, confirmation, counter-screen for Mdm2/MdmX interaction inhibitor project, cell-based, single concentration, SaOS-2. shares compounds with Mdm2-MdmX inh. SaOS-2 full-length luciferase counterscreen, luminescence. inhibition, % at 8 µM. 6,200 compounds, 77% hits;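 active = mean inhibition at 8 µM reaching about 37%, which flags the compound as non-specific, limit read from the data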;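 also: p53-null SaOS-2 cells with luciferase driven by a doxycycline-inducible promoter; compound on cells about two nights before reading with doxycycline added after day one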
An asterisk follows results filed as active; u = inconclusive; x = no result shown. A selection: hits, their analogues and other compounds. The true share with any hit is near 5.7%.

SMILES	Calb FLC	Mdm2-MdmX inh	T cruzi inh	Beta cell apopt	CSC inhib	SKKanGAS inh	Mdm2 MdmX conf	others
COc1ccc(NS(=O)(=O)c2cccc(C(=O)N(C)Cc3ccc(SC)cc3)c2)cc1	-2	-7	14	-1	2	-15	x
Cn1nnnc1Sc1ncnc2scc(-c3ccccc3)c12	-8	78*	-55	-14	-5	12	-2
COc1ccc(-n2nc(C(=O)NCC(=O)Nc3cccc(Cl)c3)c3ccccc3c2=O)cc1OC	32	80*	30	10	x	-6	48*	FLuc counter=37*
S=C1NC[C@H](c2ccccc2)N1CCCCC1CCCCC1	4	3	6	0	12	16	x
Clc1ccc(-c2nnc(-c3ccccc3)o2)cn1	-7	x	-8	5	-2	-5	x
COC(=O)c1ccc(/C=C/C(=O)OCC(=O)NCc2cccs2)cc1	x	21	x	-6	-9	x	x
COc1ccc(N(Cc2ccccc2)S(=O)(=O)c2cccc(C(=O)NCC3CCCO3)c2)cc1 (stereo not drawn)	x	12	x	x	x	x	x
Cc1cc(/C=C2/C(=O)NN(c3ccccc3)C2=O)c(C)n1-c1ccc(O)cc1	-7	52*	-7	-1	-9	33	75*	FLuc counter=116*
COc1ccc([C@H]2CC(=O)C=C(c3cc(C)ccc3OC)C2)cc1	x	40	x	5	56	x	x
COc1ccc(-c2cc3c(=O)n(CC(=O)NCc4ccc(C)cc4)ncn3n2)cc1	7	95*	-2	17	13	-1	-8
O=C(c1ccc2c(Cl)c3c(nc2c1)CCCC3)N1CCC(N2CCCCC2)CC1	-4	58*	41	-2	27	3	25
Cc1n[nH]c(C)c1S(=O)(=O)N1CCN(S(=O)(=O)c2cccc(F)c2)CC1	x	14	x	x	x	x	x
COc1cc(NC(=O)c2csc(N)n2)cc(C(=O)Nc2cccc(C(F)(F)F)c2)c1	12	59*	1	19	88*	15	57*	FLuc counter=60*
COc1ccc2cc3c(N)nn(C(=O)c4ccccc4[N+](=O)[O-])c3nc2c1	-32	93*	14	-22	-1	8	87*	FLuc counter=51*
Cc1cc2c(cc1C)N(Cc1ccc(Cl)cc1)C1=NCCCN12	-8	56*	27	4	6	-2	39	FLuc counter=90*
Cc1ccc(OCc2cc(C(=O)NC3CCOC3)no2)cc1C (stereo not drawn)	1	22	-6	-1	-7	9	x
CC(=O)/C(C#N)=C1\NC(=O)C(Cc2ccc(C)c(C)c2)S1 (stereo not drawn)	-4	84*	-3	7	49	8	91*	FLuc counter=32
COc1ccc(S(=O)(=O)Nc2cccc3ccc(O)cc23)cc1	12	60*	-3	9	60	3	57*	FLuc counter=52*
O=C(N/N=C/c1ccc(-c2ccccc2[N+](=O)[O-])o1)c1cncc(Br)c1	-13	-11	-7	-3	1	-3	x
CC1CN(c2nc(-c3ccc(Br)cc3)nnc2-c2ccccc2)CC(C)N1 (stereo not drawn)	1	81*	46	9	36	-3	54*	FLuc counter=52*
CC(c1ccccc1)N1CC(C(=O)Nc2ccc(F)cc2)CC1=O (stereo not drawn)	x	-1	x	4	-3	x	x
CCC1C(=NO)C(CC)C(c2ccccc2)NC1c1ccccc1 (stereo not drawn)	-4	52*	48	25	64	58*	37
COC1c2ccccc2C(=O)N1Cc1ccc(F)cc1 (stereo not drawn)	3	18	-4	-13	-6	6	x
CCOc1ccc(OCCOC(=O)CNC(=O)c2ccc(Cl)cc2Cl)cc1	-1	12	-8	0	-4	-5	x
CCOC(=O)Cn1c(=NC(=O)CN2C(=O)CCC2=O)sc2cc(S(N)(=O)=O)ccc21	-1	0	-18	-4	-16	-3	x
SMILES	Calb FLC	Mdm2-MdmX inh	T cruzi inh	Beta cell apopt	CSC inhib	SKKanGAS inh	Mdm2 MdmX conf	others
O=[N+]([O-])c1cc(Cl)c(O)c2ncccc12	107*	51*	9	x	x	51*	54*	FLuc counter=56*
O=C1CC(c2ccco2)Cc2c1cnn2-c1nc2ccccc2s1 (stereo not drawn)	-7	50*	-7	0	-20	11	6
Cc1cc(OCc2cc(C(=O)NC(C)c3c(C)nn(C)c3C)no2)cc(C)c1Cl (stereo not drawn)	3	-53	18	x	-10	-1	x
O=C(N/N=C/c1c(O)ccc2ccccc12)c1cccnc1	100*	70*	66*	96*	u	24	74*	FLuc counter=30
CN(C)CCCN(C(=O)c1ccc(S(=O)(=O)N(C)Cc2ccccc2)cc1)c1nc2cc3c(cc2s1)OCO3	2	57*	34	114*	7	5	31
c1nc(CCO[C@H]2CCCCO2)cc2cc3c(cc12)OCO3	x	56*	x	-2	-2	x	35
COc1ccc(OCc2cc(C(=O)NCC3CCCCO3)no2)c(Cl)c1 (stereo not drawn)	-14	-48	11	-3	15	-14	x
CC(=O)N1c2ccc(C)cc2C(c2ccccc2)CC1C (stereo not drawn)	40	74*	16	-7	9	1	35	FLuc counter=71*
Cn1c(=O)c2c(nc(CN3CCN(C(=O)c4ccco4)CC3)n2CC(=O)C(C)(C)C)n(C)c1=O	17	-19	-9	0	-13	-3	x
Cc1ccc(Cl)cc1N1CCN(C(=O)c2cc3c(=O)[nH]c4ccccc4c3n2C)CC1	-3	71*	49	16	16	28	91*	FLuc counter=79*
Cc1cc(/C=N/n2cnnc2)c(C)n1-c1ccc2c(c1)OCO2	11	-13	41	x	-6	-2	x
COc1ccccc1NS(=O)(=O)c1cc(NC(=O)c2ccc(Cl)nc2)ccc1N1CCCC1	x	21	x	28	1	x	x
CC(=O)N1CCc2c(sc(NC(=O)CS(=O)(=O)c3ccc(F)cc3)c2C(N)=O)C1	-4	7	16	-4	-2	3	x
CS(=O)(=O)c1nc(-c2ccc(F)cc2)cc(C(F)(F)F)n1	u	x	u	x	x	0	x
Cc1noc(C)c1COc1ccccc1C(=O)NC(C)c1ccc(Cl)cc1 (stereo not drawn)	x	-6	x	-2	x	x	x
CN(C)S(=O)(=O)c1cccc(NC(=O)COC(=O)c2cccnc2Cl)c1	x	7	x	-5	-12	x	x

Screens as filed in PubChem BioAssay.
